In ChEMBL document CHEMBL1149415, “Discovery and structure-activity relationship of antagonists of B-cell lymphoma 2 family proteins with chemopotentiation activity in vitro and in vivo” (J Med Chem, 2006):
Calls of active or inactive are those of the source. No cut-off for these calls is given here.

Columns and labels:
Bcl-2-like protein 1 [1] = target: T1, Bcl-2-like protein 1 (Homo sapiens, UniProt Q07817); assay: Binding affinity to Bcl-XL in 1% human serum by fluorescence polarization assay
Target sequence in this assay (Q07817 whole entry): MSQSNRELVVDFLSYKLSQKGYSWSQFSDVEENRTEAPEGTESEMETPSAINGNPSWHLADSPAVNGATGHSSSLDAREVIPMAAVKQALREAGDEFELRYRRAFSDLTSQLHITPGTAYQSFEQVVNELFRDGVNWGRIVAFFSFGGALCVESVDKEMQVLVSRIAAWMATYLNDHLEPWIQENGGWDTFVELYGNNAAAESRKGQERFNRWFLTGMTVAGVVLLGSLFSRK

Bcl-2-like protein 1 [2] = target: T1, Bcl-2-like protein 1; assay: Binding affinity to Bcl-XL by fluorescence polarization assay
Target sequence in this assay (Q07817 whole entry): as above

[3] = target: Apoptosis regulator Bcl-2 (Homo sapiens, UniProt P10415); assay: Binding affinity to Bcl2 by fluorescence polarization assay
Bcl-2-like protein 1 [4] = target: T1, Bcl-2-like protein 1; assay: Activity towards mouse FL5.12 cell line transfected with Bcl-XL in presence of 3% fetal bovine serum; assay type: functional
Procedure, shortened: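 Bcl-XL-transfected murine FL5.12 (IL-3 dependent) grown in RPMI with 10% FBS and WEHI-3B conditioned medium as the IL-3 source. Switched to IL-3-depleted, FBS-free medium for 2 days. Then placed in gelatin assay medium (3.4 mg/mL bovine gelatin) or 3% FBS assay medium. Serial compound dilutions added for 24 h. Viability read by MTS or CellTiter-Glo; duplicate values per determination; EC50.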
Target sequence in this assay (Q07817 whole entry): as above

Bcl-2-like protein 1 [5] = target: T1, Bcl-2-like protein 1; assay: Binding affinity to Bcl-XL in 10% human serum by fluorescence polarization assay
Procedure, shortened: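 Competitive fluorescence polarization: serial compound dilutions compete with 30 nM f-Bad peptide (FITC-labelled) for 60 nM Bcl-XL. Human serum at 10% added to the assay buffer. Duplicate values per determination; Ki calculated.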
Target sequence in this assay (Q07817 whole entry): as above

Albumin = Albumin (Homo sapiens, UniProt P02768); assay: Binding affinity for human serum albumin domain III
Bcl-2-like protein 2 = target: T2, Bcl-2-like protein 2 (Homo sapiens, UniProt Q92843); assay: Binding affinity to Bclw
T2 sequence (Q92843 whole entry): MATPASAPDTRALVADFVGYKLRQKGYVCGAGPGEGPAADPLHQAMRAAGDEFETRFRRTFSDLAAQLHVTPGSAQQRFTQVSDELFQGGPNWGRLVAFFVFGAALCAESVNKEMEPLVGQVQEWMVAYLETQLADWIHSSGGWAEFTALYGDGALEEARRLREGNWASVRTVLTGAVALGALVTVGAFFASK

A549 [6] = assay: Effect on viability of human A549 lung carcinoma cells at 20 uM after 48h by MTS assay in presence of 10% fetal bovine serum; assay type: functional, cell-based
Procedure, shortened: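 A549 seeded in DMEM with 5% FBS the day before. Medium removed and UV-C applied (start 32 mJ/cm², halved each step), then compound added in DMEM with 10% FBS. Viability by MTS at 48 h post-exposure, expressed as percent of untreated samples.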

[7] = target: Induced myeloid leukemia cell differentiation protein Mcl-1 (Homo sapiens, UniProt Q07820); assay: Binding affinity to Mcl1
A549 [8] = assay: Antiproliferative activity against human A549 lung carcinoma cell xenograft tumor model in scid mice in presence of paclitaxel at MTD; assay type: functional
Procedure, shortened: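 A549 cells (5 × 10⁶ in 50% Matrigel) inoculated subcutaneously into flank; groups of equal tumor size (N = 10) assigned at ~250 mm³ (day 15). Dosing ip: agent 75 mg/kg/day days 16-36 in 5% Tween 80/20% PEG/75% 0.1 M NaPO₄ pH ~4.0; paclitaxel 30 mg/kg/day days 16, 20, 24. Calipers twice weekly, V = L × W²; %ILS as median time to 1 cm³.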

A549 [9] = assay: Effect of viability of human A549 lung carcinoma cells at 20uM after 48h by MTS assay in presence of paclitaxel; assay type: functional, cell-based
Procedure, shortened: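 A549 seeded in DMEM with 5% FBS the day before. Pretreated 48 h with paclitaxel serial 3-fold dilutions from 20 nM, then coincubated 48 h with paclitaxel plus compound in DMEM with 0.34% gelatin (serum-free). Viability by MTS, normalized to untreated cells.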

Bcl-2-like protein 1 [10] = target: T1, Bcl-2-like protein 1; conditions: 10 uM
Target sequence in this assay (Q07817 whole entry): as the sequence (Q07817 whole entry) above

Bcl-2-like protein 1 [11] = target: T1, Bcl-2-like protein 1; assay: Inhibitory activity against Bcl-XL in presence of HSA from 1% human serum
Procedure, shortened: (§1)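 Competitive fluorescence polarization assay: serial compound dilutions compete with 30 nM f-Bad peptide (FITC-labelled) for binding to 60 nM Bcl-XL. Human serum (1%) or individual serum proteins are added to the assay buffer. Protein levels: HSA 0.42 mg/mL, HSA-III 0.146 mg/mL, α1-acid glycoprotein 0.0095 mg/mL. IC50 is calculated from duplicate values per determination.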
Target sequence in this assay (Q07817 whole entry): as the sequence (Q07817 whole entry) above

Bcl-2-like protein 1 [12] = target: T1, Bcl-2-like protein 1; assay: Inhibitory activity against Bcl-XL in presence of 1% human serum; procedure, shortened: as §1
Bcl-2-like protein 1 [13] = target: T1, Bcl-2-like protein 1; assay: Inhibitory activity against Bcl-XL in presence of HSA3 from 1% human serum
Target sequence in this assay (Q07817 whole entry, looked up): as the sequence (Q07817 whole entry) above

Bcl-2-like protein 1 [14] = target: T1, Bcl-2-like protein 1; assay: Inhibitory activity against Bcl-XL in presence of alpha-1 acid glycoprotein from 1% human serum; procedure, shortened: as §1

Sequence of Apoptosis regulator Bcl-2 (P10415 whole entry): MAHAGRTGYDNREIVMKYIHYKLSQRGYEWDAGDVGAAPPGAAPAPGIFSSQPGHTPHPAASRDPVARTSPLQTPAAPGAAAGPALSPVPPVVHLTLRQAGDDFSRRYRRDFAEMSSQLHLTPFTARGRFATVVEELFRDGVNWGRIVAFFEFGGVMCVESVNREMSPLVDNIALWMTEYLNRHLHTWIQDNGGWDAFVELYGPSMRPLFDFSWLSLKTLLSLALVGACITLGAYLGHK
Sequence of Albumin (P02768 whole entry, the tested form may be a part): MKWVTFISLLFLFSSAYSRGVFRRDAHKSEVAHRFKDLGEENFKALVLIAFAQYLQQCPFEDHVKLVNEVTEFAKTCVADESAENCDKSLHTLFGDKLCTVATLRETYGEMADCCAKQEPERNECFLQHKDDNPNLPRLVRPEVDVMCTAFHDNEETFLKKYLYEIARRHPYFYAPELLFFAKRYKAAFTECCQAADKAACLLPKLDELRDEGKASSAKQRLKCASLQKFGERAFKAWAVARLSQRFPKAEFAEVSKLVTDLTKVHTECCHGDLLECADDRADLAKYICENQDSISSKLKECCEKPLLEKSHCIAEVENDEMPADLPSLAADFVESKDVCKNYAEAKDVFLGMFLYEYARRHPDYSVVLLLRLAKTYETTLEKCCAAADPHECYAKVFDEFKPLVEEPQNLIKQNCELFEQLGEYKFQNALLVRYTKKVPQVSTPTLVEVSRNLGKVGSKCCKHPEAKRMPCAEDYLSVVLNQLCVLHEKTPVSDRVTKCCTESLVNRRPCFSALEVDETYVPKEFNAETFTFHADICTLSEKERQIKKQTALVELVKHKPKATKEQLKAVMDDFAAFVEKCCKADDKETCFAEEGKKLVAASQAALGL
Sequence of Induced myeloid leukemia cell differentiation protein Mcl-1 (Q07820 whole entry): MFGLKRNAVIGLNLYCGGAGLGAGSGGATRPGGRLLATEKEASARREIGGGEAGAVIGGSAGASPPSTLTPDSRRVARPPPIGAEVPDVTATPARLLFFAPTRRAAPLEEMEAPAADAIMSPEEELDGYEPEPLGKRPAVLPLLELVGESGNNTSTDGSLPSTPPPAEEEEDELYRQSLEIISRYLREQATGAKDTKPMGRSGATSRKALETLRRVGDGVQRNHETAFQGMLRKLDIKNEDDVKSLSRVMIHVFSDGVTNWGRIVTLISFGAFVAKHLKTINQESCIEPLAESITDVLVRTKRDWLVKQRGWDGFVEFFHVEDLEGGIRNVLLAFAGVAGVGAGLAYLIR

Row | SMILES | Ki (Bcl-2-like protein 1 [1]) | Ki (Bcl-2-like protein 1 [2]) | Ki [3] | EC50 (Bcl-2-like protein 1 [4]) | also measured
1 | CN(C)C(=O)N1CCN(c2ccc(C(=O)NS(=O)(=O)c3ccc(NCCSc4ccccc4)c([N+](=O)[O-])c3)cc2)CC1 | 0.869 µM | 0.294 µM | 3.54 µM |  | 
2 | CN(C)CCCC[C@H](CSc1ccccc1)Nc1ccc(S(=O)(=O)NC(=O)c2ccc(N3CCC(C)(C)CC3)cc2)cc1[N+](=O)[O-] | 0.174 µM | 0.0012 µM | 0.073 µM | 3.89 µM | 
3 | COc1cc(CCCN2CCOCC2)ccc1-c1ccc(C(=O)NS(=O)(=O)c2ccc(N[C@@H](CSc3ccccc3)CC(=O)N(C)C)c([N+](=O)[O-])c2)cc1 | 1 µM | 0.0017 µM | 0.121 µM | 7.63 µM | 
4 | COc1cc(CCCN2CCOCC2)ccc1-c1ccc(C(=O)NS(=O)(=O)c2ccc(N[C@H](CCN3CCOCC3)CSc3ccccc3)c([N+](=O)[O-])c2)cc1 | > 10 µM | < 0.0005 µM | 0.165 µM | 2.11 µM | 
5 | COc1cc(CCN(C)C)ccc1-c1ccc(C(=O)NS(=O)(=O)c2ccc(NCCSc3ccccc3)c([N+](=O)[O-])c2)cc1 | 0.998 µM | 0.665 µM | 3.26 µM |  | 
6 | O=C(NS(=O)(=O)c1ccc(NCCSc2ccccc2)c([N+](=O)[O-])c1)c1ccc(N2CCOCC2)cc1 | > 10 µM | 1.08 µM | > 10 µM |  | 
7 | COc1cc(CN(C)C)ccc1-c1ccc(C(=O)NS(=O)(=O)c2ccc(NCCSc3ccccc3)c([N+](=O)[O-])c2)cc1 | 1 µM | 0.426 µM | 4.57 µM |  | 
8 | COc1cc(CCCO)ccc1-c1ccc(C(=O)NS(=O)(=O)c2ccc(NCCSc3ccccc3)c([N+](=O)[O-])c2)cc1 | 2.96 µM | 0.0215 µM | 0.721 µM |  | 
9 | COc1cc(CCCN2CCOCC2)ccc1-c1ccc(C(=O)NS(=O)(=O)c2ccc(N[C@H](CCCN(C)C)CSc3ccccc3)c([N+](=O)[O-])c2)cc1 | 0.071 µM | 0.0009 µM | 0.317 µM | 8.6 µM | 
10 | COc1cc(CCCN(C)C)ccc1-c1ccc(C(=O)NS(=O)(=O)c2ccc(NCCSc3ccccc3)c([N+](=O)[O-])c2)cc1 | 0.73 µM | 0.106 µM | 1.23 µM |  | Ki (Bcl-2-like protein 1 [5]): 5.66 µM
11 | CN(C)CCC[C@H](CSc1ccccc1)Nc1ccc(S(=O)(=O)NC(=O)c2ccc(N3CCC(C)(C)CC3)cc2)cc1[N+](=O)[O-] | 0.728 µM | 0.0026 µM | 0.0921 µM | 14.1 µM | 
12 | COc1cc(CCC(=O)N(C)C)ccc1-c1ccc(C(=O)NS(=O)(=O)c2ccc(NCCSc3ccccc3)c([N+](=O)[O-])c2)cc1 | 1 µM | 0.0389 µM | 0.4 µM |  | 
13 | O=C(NS(=O)(=O)c1ccc(NCCSc2ccccc2)c([N+](=O)[O-])c1)c1ccc(N2CCNCC2)cc1 | > 10 µM | 2.52 µM |  |  | 
14 | CC(C)(C)OC(=O)N1CCN(c2ccc(C(=O)NS(=O)(=O)c3ccc(NCCSc4ccccc4)c([N+](=O)[O-])c3)cc2)CC1 | 3.35 µM | 0.396 µM | 2.88 µM |  | 
15 | CC1(C)CCN(c2ccc(C(=O)NS(=O)(=O)c3ccc(NCCSc4ccccc4)c([N+](=O)[O-])c3)cc2)CC1 | 0.652 µM | 0.019 µM | 0.192 µM |  | 
16 | CC1(C)CCN(c2ccc(C(=O)NS(=O)(=O)c3ccc(N[C@@H](CCN4CCOCC4)CSc4ccccc4)c([N+](=O)[O-])c3)cc2)CC1 | 6.05 µM | 0.075 µM | 0.732 µM | 9.31 µM | 
17 | CC1(C)CCN(c2ccc(C(=O)NS(=O)(=O)c3ccc(N[C@H](CCN4CCOCC4)CSc4ccccc4)c([N+](=O)[O-])c3)cc2)CC1 | > 10 µM | 0.0011 µM | 0.055 µM | 7 µM | 
18 | CN(C)C(=O)C[C@H](CSc1ccccc1)Nc1ccc(S(=O)(=O)NC(=O)c2ccc(N3CCC(C)(C)CC3)cc2)cc1[N+](=O)[O-] | 1.79 µM | 0.0031 µM | 0.075 µM | 15 µM | 
19 | COc1cc(CCCN2CCOCC2)ccc1-c1ccc(C(=O)NS(=O)(=O)c2ccc(N[C@H](CCCCN(C)C)CSc3ccccc3)c([N+](=O)[O-])c2)cc1 | 0.215 µM | < 0.0005 µM | 0.0588 µM | 6 µM | 
20 | CN(C)CC[C@H](CSc1ccccc1)Nc1ccc(S(=O)(=O)NC(=O)c2ccc(N3CCC(C)(C)CC3)cc2)cc1[N+](=O)[O-] | 0.36 µM | 0.0008 µM | 0.067 µM | 5.1 µM | Kd (Bcl-2-like protein 2): 0.459 µM; Activity (A549 [6]): Active; Kd (Albumin): 13.6 µM; Kd [7]: > 10 µM; Activity (A549 [8]): 75%; Activity (A549 [9]): Active
21 | O=C(NS(=O)(=O)c1ccc(NCCSc2ccccc2)c([N+](=O)[O-])c1)c1ccc(-c2ccc(F)cc2)cc1 | 2.5 µM | 0.036 µM | 0.433 µM |  | inhibition (Bcl-2-like protein 1 [10]): 1%; IC50 (Bcl-2-like protein 1 [11]): > 10 µM; IC50 (Bcl-2-like protein 1 [12]): > 10 µM; IC50 (Bcl-2-like protein 1 [13]): 6.3 µM; IC50 (Bcl-2-like protein 1 [14]): 0.122 µM

Continued, in another order:

Row | Ki (Bcl-2-like protein 1 [1]) | Ki (Bcl-2-like protein 1 [2]) | Ki [3] | EC50 (Bcl-2-like protein 1 [4]) | SMILES | also measured
22 | > 10 µM | 0.251 µM | > 10 µM |  | COc1cc(CC(=O)N(C)C)ccc1-c1ccc(C(=O)NS(=O)(=O)c2ccc(NCCSc3ccccc3)c([N+](=O)[O-])c2)cc1 | 
23 | 0.0296 µM | 0.0008 µM | 0.07 µM | 9 µM | COc1cc(CCCN2CCOCC2)ccc1-c1ccc(C(=O)NS(=O)(=O)c2ccc(N[C@H](CCCCN)CSc3ccccc3)c([N+](=O)[O-])c2)cc1 | 
24 | 0.58 µM | 0.0104 µM | 0.402 µM |  | COc1cc(CCCN2CCOCC2)ccc1-c1ccc(C(=O)NS(=O)(=O)c2ccc(NCCSc3ccccc3)c([N+](=O)[O-])c2)cc1 | Ki (Bcl-2-like protein 1 [5]): 4.3 µM
25 | 0.256 µM | 0.001 µM | 0.231 µM | 20.8 µM | CC1(C)CCN(c2ccc(C(=O)NS(=O)(=O)c3ccc(N[C@H](CCCCN)CSc4ccccc4)c([N+](=O)[O-])c3)cc2)CC1 | 
26 | > 10 µM | 0.471 µM | 1.98 µM |  | COc1cc(C(=O)N(C)C)ccc1-c1ccc(C(=O)NS(=O)(=O)c2ccc(NCCSc3ccccc3)c([N+](=O)[O-])c2)cc1 | 
27 | 2.97 µM | 0.894 µM | > 10 µM |  | CC(=O)N1CCN(c2ccc(C(=O)NS(=O)(=O)c3ccc(NCCSc4ccccc4)c([N+](=O)[O-])c3)cc2)CC1 | 
28 | 0.79 µM | 0.0579 µM | 0.366 µM |  | COc1cc(CCC(=O)N2CCOCC2)ccc1-c1ccc(C(=O)NS(=O)(=O)c2ccc(NCCSc3ccccc3)c([N+](=O)[O-])c2)cc1 | 
29 | 1.14 µM | 0.25 µM | 2.16 µM | 59.2 µM | COc1cc(CCCN2CCOCC2)ccc1-c1ccc(C(=O)NS(=O)(=O)c2ccc(N[C@@H](CCN(C)C)CSc3ccccc3)c([N+](=O)[O-])c2)cc1 | 
30 | 0.148 µM | < 0.0005 µM | 0.116 µM | 2.08 µM | COc1cc(CCCN2CCOCC2)ccc1-c1ccc(C(=O)NS(=O)(=O)c2ccc(N[C@H](CCN(C)C)CSc3ccccc3)c([N+](=O)[O-])c2)cc1 | Kd (Albumin): 94 µM
31 | 3.85 µM | 0.252 µM | 1.26 µM | 16.1 µM | CN(C)CC[C@@H](CSc1ccccc1)Nc1ccc(S(=O)(=O)NC(=O)c2ccc(N3CCC(C)(C)CC3)cc2)cc1[N+](=O)[O-] | 
